Results reported in ChEMBL document CHEMBL4513216, “Probing the Open Global Health Chemical Diversity Library for Multistage-Active Starting Points for Next-Generation Antimalarials” (ACS Infect Dis, 2020).

Experiment: Toxicity liver stage against HepG2, at 10uM
Type: cell-based
Design: test concentration 10 uM, cell line HepG2-A16-CD81EGFP
Conditions: human, HepG2-A16-CD81EGFP cells; read-out: INHIBITION
Procedure, shortened: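 Uninfected HepG2-A16-CD81EGFP cells, 3 × 10^3 per well, 1536-well, plated on prespotted compound at 10 μM final, parasite-free screening media added to match infected plates; puromycin 10 μM positive, DMSO 0.5% negative; run in parallel with 48 h PbLuc assay at 37 °C, 5% CO2; viability by CellTiter-Glo luminescence, normalized to controls.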

Point of comparison: `Cc1cc(C(=O)NCc2cc(C)oc2C)no1`, cytotoxicity at 10 µM -9.98%. Against it:
- COc1ccc(CCC(=O)NCCC2CCCO2)cc1Br (configuration not stated) — higher, 2.6%
- CCNC(=O)NC[C@H]1COCc2nc3cc(OC)ccc3n21 — higher, -2.3%
- Cc1ccn(CCC(=O)NCCc2ccco2)n1 — higher, -4.81%
- Cc1ccc2c(c1)C(=O)CC1(CCN(Cc3ccccc3)CC1)O2 — higher, 2.81%
- Cc1nnsc1-c1nnc2sc(C3CCC3)nn12 — higher, -7.86%
- CS(=O)(=O)N1CC(c2nc[nH]n2)c2cc(C(=O)NC3CCCC3)ccc21 (configuration not stated) — lower, -131%
- CCOCc1ncn2c1CN(S(=O)(=O)c1cccc(C)c1)CC2 — higher, -1.33%
- COc1cc2nc(C)n(CC(=O)NCCCN(C)C)c(=O)c2cc1OC — higher, 2.11%
- Cc1ccc2nc(C3CCN(CCO)CC3)nn2c1 — higher, -1.23%
- O=C1CC2(CCN(S(=O)(=O)C3CC3)C2)CN1c1cncnc1 (configuration not stated) — lower, -11.9%
- O=C([C@@H]1CCO[C@@H]2CCN(Cc3cccnc3)C[C@H]21)N1CCCCO1 — higher, -1.17%
- O=C(NCC1OCCc2cn(CC3CC3)nc21)c1ccsc1 (configuration not stated) — higher, 6.69%
- O=C(NCc1ccccc1Cl)c1[nH]nc2c1CS(=O)(=O)CC2 — higher, -0.908%
- COc1ccc(Nc2nc3c(C)nn(C)c3c(=O)n2C)c(OC)c1 — higher, -6.89%
- Cc1cc(C(F)(F)F)nc(C2CCN(C(=O)CO)CC2)n1 — higher, -2.14%
- CN(C)C(=O)Cn1c(C2CC2)c(CN2CCOCC2)c2cccnc21 — higher, -3.99%
- Cc1cnc(CC2COCCN(C(=O)c3cncnc3)C2)cn1 (configuration not stated) — higher, 0.187%
- NC(=O)c1ccccc1Oc1cccc(C2CCCNC2)n1 (configuration not stated) — higher, 5.19%
- Cc1nnc(Nc2cccc(C3CCN(Cc4ncc[nH]4)CC3)n2)s1 — lower, -24%
- CCc1cc(C(=O)N2Cc3ccccc3OC3(CCOCC3)C2)on1 — higher, -9.54%
- Cc1sc2c(C3CCCN(C(C)C)C3)nc(C)n2c1C (configuration not stated) — lower, -13.8%
- Cc1nc(C)c(C(=O)N2CCc3nc4sc(C)cc4c(=O)n3CC2)o1 — higher, -9.31%
- CN1CCC(CN(C)C(=O)c2cc(C3CCCN3C)ccn2)CC1 (configuration not stated) — lower, -28.3%
- Cc1ccc(C(=O)NCCS(=O)(=O)Cc2ccccc2)c(C)c1 — higher, -5.09%
- CN(C)S(=O)(=O)c1ccc(F)c(NC(=O)COCC2CC2)c1 — higher, 3.71%
- CC(C)Cn1ccnc1CNC(=O)NC(C)c1nccs1 (configuration not stated) — lower, -14.3%
- C1CCN(CCN2CCCCC2C2OCCO2)CC1 (configuration not stated) — higher, 3.19%
- O=C(C1CCCOC1)N(CC(F)F)c1cccc(Cl)c1 (configuration not stated) — higher, 8.27%
- CC(C)CNC(=O)c1ccc(NC(=O)NC(C)c2ccccn2)cc1 (configuration not stated) — higher, 5.26%
- CCCNC(=O)c1ccc(NC(=O)NC(C)c2ccccn2)cc1 (configuration not stated) — higher, 9.15%
- COC(=O)C1CCCN1C(=O)c1ccc(Cl)cc1F (configuration not stated) — higher, -7.7%
- NS(=O)(=O)c1ccc(NCc2ccco2)c2ncccc12 — lower, -153%
- CCc1cccnc1NCc1cnc(N2CCOCC2)nc1 — higher, 1.03%
- O=C(NCC1CC(=O)N(CCc2ccccc2)C1)c1c(F)cccc1F (configuration not stated) — higher, 9.52%
- CCCn1cc(NC(=O)c2ccc(NC(=O)NC3CC3)cc2)ccc1=O — higher, 1.93%
- Cc1cc(S(=O)(=O)N2CCCc3cc(Cl)ccc32)sc1C(=O)O — lower, -16%
- Cc1cnn(CCNCc2ccc(S(C)(=O)=O)cc2)c1 — higher, 7.55%
- CCOCC(=O)Nc1cccc(Oc2ccccn2)c1 — higher, -2.41%
- O=S(=O)(Cc1ccccc1F)Cc1nnnn1C1CC1 — lower, -16.5%
- CS(=O)(=O)CCOCCNc1ccc(C(F)(F)F)cc1C#N — higher, 2.31%
- COc1cc(C(C)=O)ccc1SCC(=O)Nc1cc(C)n[nH]1 — higher, 9.83%
- CC(C)OCCSCc1nnc(-c2cccc(F)c2)o1 — higher, 9.45%
- CCN(CC)S(=O)(=O)NCCc1cc(C)ccc1OC — higher, -2.64%
- Cn1cnnc1-c1cncc(NCc2ccccc2Br)c1 — higher, 6.53%
- CN(C)c1ncc(CNS(=O)(=O)c2cccc3ccccc23)n1C — higher, 8.32%
- CS(=O)(=O)NC(=O)CCc1cccc(OC2CCCC2)c1 — higher, -5.01%
- Cc1cc(C)cc(OCCCn2nc3ccccn3c2=O)c1 — higher, 3.95%
- CC(CO)(NC(=O)NCc1ccc(Br)s1)C1CC1 (configuration not stated) — higher, 4.68%
- COc1ccc(C(=O)NCCCC2(C3OCCO3)CCOCC2)cc1 — higher, 3.05%
- CCCS(=O)(=O)NC(=O)c1ccc(Br)o1 — higher, -6.11%
- O=C(Nc1ccccc1Oc1cccc(F)c1)C1CCS(=O)(=O)C1 (configuration not stated) — higher, 2.64%
- CCc1ccc(CC)c(NCC(=O)N2CCCC(NC(C)=O)C2)c1 (configuration not stated) — higher, -5.87%
- Cc1cc(C(=O)N2CCCC2)ccc1NCCOCC(F)(F)F — higher, 0.608%
- COCc1nc2n(n1)CCCC2Nc1nc(C2CC2)ns1 (configuration not stated) — higher, 17%
- Cc1ccc(C(O)CNC(=O)NCc2nc(C)cs2)cc1 (configuration not stated) — lower, -13.3%
- CCOCC(O)CN1CCN(C(=O)c2cccc(F)c2)CC1 (configuration not stated) — lower, -11.1%
- Cn1cc(CC2CCN(C(=O)NCCc3cccc(O)c3)C2)cn1 (configuration not stated) — higher, 1.05%
- O=C([C@H]1CC[C@@H]2[C@@H](CCN2c2ncccn2)O1)N1CCCCO1 — higher, 6.46%
- O=C(Cc1ccc(F)cc1)N1CCn2cc(Cn3cncn3)nc2C1 — lower, -74%
- COc1cc2nc(NCCN3CCNC3=O)cc(C)c2cc1OC — higher, -0.454%
- CCC(CO)N(Cc1ccco1)C(=O)c1sccc1NC(C)=O (configuration not stated) — higher, 3.36%
- Cc1nnc(SCCNC(=O)c2cc(S(N)(=O)=O)ccc2F)s1 — higher, -1.4%
- CCN(Cc1ccc2cccc(O)c2n1)CC1CCCO1 (configuration not stated) — higher, -4.02%
- CC(C)Cc1nc(CN2CCC3(CCCO3)CCC2=O)no1 (configuration not stated) — higher, 1.95%
- Cc1ccc(F)c(C(=O)N2C[C@@H](C(=O)O)[C@H](c3ccccc3)C2)c1Cl — higher, -6.06%
- Cc1cnc(NC(=O)c2cccc(CN(C)Cc3snnc3C)c2)s1 — higher, 16.3%
- O=C(CSc1ccccc1)Nc1cnn(CC(=O)N2CCCO2)c1 — higher, -0.969%
- Cc1cccc(-c2cc(-c3c(C)nn(CCO)c3C)c(C#N)c(N)n2)c1 — higher, 20.2%
- Cc1cccc(CNC2CC(=O)N(CCc3cccc(Cl)c3)C2)n1 (configuration not stated) — lower, -134%
- COCC(=O)N1CCN(S(=O)(=O)c2cccs2)[C@H]2CS(=O)(=O)C[C@H]21 — higher, 1.44%
- CC(C)=CCN1CCNC(=O)C1CC(=O)N1CCc2sccc2C1 (configuration not stated) — higher, 0.429%
- CC(C)c1cc(NCC(O)c2ccccn2)n2nccc2n1 (configuration not stated) — higher, 13%
- COCC(=O)N1CCCC(C(=O)N(C)CCn2ccnc2C)C1 (configuration not stated) — higher, 0.707%
- COCc1noc(CC2CN(c3ncnc4sc(C)c(C)c34)CCO2)n1 (configuration not stated) — higher, -0.649%
- Fc1cccc(C2CCCCN2Cc2nc(-c3cnccn3)no2)c1 (configuration not stated) — higher, -3.02%
- COc1cc(C(=O)N2CC[C@@H](NC(=O)c3ccccn3)[C@H](O)C2)ccn1 — higher, 0.894%
- O=C1CCCN1CCCNCc1cc(O)c2cccc(Cl)c2n1 — higher, 4.05%
- CN(Cc1cc(C2CC2)on1)C(=O)CN1C(=O)OC(C)(C)C1=O — lower, -127%
- CSCC[C@H](N)C(=O)N1CC(Oc2ccccc2C)C1 — higher, 0.897%
- C[C@@H]1CN(CCC(=O)N(C)Cc2ccccc2)CC[C@@]1(O)C1CCC1 — higher, 2.89%
- CS(=O)(=O)CCN1CCC2(CCCN(C3CCOCC3)C2=O)C1 (configuration not stated) — higher, -5.65%
- COc1ncc(-c2nccn2CCN(C)C)cn1 — lower, -17.4%
- CC(=O)NC(C)CC(=O)NCc1cccnc1Oc1ccccc1C (configuration not stated) — higher, 11.4%
- COc1cccc(N2CCN(C(=O)C(O)c3cccc(Cl)c3)CC2=O)c1 (configuration not stated) — lower, -11.2%
- CC(=O)N(Cc1ncc(C(C)C)o1)C1CCN(CCn2cncn2)C1 (configuration not stated) — lower, -11.3%
- Cc1ncc(C(=O)NCCNC(=O)Cc2cccc(F)c2)s1 — higher, -4.53%
- Cc1nc(CN2CCCC(N(C)CCOCC(F)(F)F)C2)no1 (configuration not stated) — higher, -4.92%
- CC(C)c1nnc2n1CCN(CC(=O)N1CCc3sccc3C1)C2 — lower, -10.4%
- O=C(Nc1cnn(CCN2CCOCC2)c1)c1ccccc1Cl — higher, -5.81%
- Cc1nc(C)n(CC2CCCCN2Cc2nc(-c3ccco3)no2)n1 (configuration not stated) — lower, -10.6%
- Cc1cc(C)n(CC2CCCN2C(=O)CCc2ccncc2)n1 (configuration not stated) — lower, -14.4%
- CC(C)OCCN1CCC(C(=O)c2cc(F)ccc2F)CC1 — higher, -8.63%
- CCc1nc2n(n1)CC(NCC(=O)Nc1oc(C)c(C)c1C#N)CC2 (configuration not stated) — higher, -8.84%
- CCOc1ccnc(N2CCN(C(=O)c3ccoc3C)CC2)n1 — higher, -0.463%
- Cc1ccc(-c2nc(CN3CCOC(Cn4cccn4)C3)no2)cc1 (configuration not stated) — higher, -8.93%
- CC(C)C(=O)NC1CCCN(C(=O)c2cc3ccccc3cc2O)C1 (configuration not stated) — higher, -4.14%
- CNc1cc2c(nn1)CCN(C(=O)c1cccc3c1OCO3)C2 — lower, -10.6%
- CC(C)c1ncc2c(n1)CN(Cc1cccc(OCC(N)=O)c1)CC2 — higher, -7.44%
- c1ccc(-n2nnnc2CN2CCCC(Cn3cncn3)C2)cc1 (configuration not stated) — higher, 0.962%
- COc1ccc(C(=O)N2CCC(Nc3cccnn3)CC2)c(OC)c1 — higher, 4.67%
- CCNC(c1ccc(OC)cc1)c1cccnc1 (configuration not stated) — higher, -3.54%
- COc1ccc(CNCc2c(C)nn(C)c2N2CCOCC2)cc1 — higher, -1.32%
- Fc1ccc(CN2CCCN(Cc3cscn3)CC2)cc1 — higher, 2.62%
- N#Cc1cccc(CN2Cc3nccn3CC(CN3CCCC3)C2)c1 (configuration not stated) — lower, -135%
- N#Cc1ccc(C(=O)N2CC[C@H]3[C@H]2CCN3CC2CCOCC2)cc1 — higher, -5.19%
- CCC(CC)C(=O)N1CCOC2(COCCN(CC(=O)NC)C2)C1 (configuration not stated) — higher, 2.35%
- c1ccn(Cc2nnc3n2CCCN(Cc2ccoc2)C3)c1 — higher, 0.993%
- CC(C)CCN1CCC2(CC1)CN(C(=O)c1cnccn1)CCO2 — lower, -12.6%
- Fc1cnc(N2CCO[C@H]3CN(CC4CCCC4)C[C@H]32)nc1 — higher, -9.39%
- CCn1cc(-n2cc3nc(N(C)C)[nH]cc-3c2=O)cn1 — higher, 10.2%
- Cc1cc(N2CCN(C(=O)[C@@H]3C[C@H]4C=C[C@@H]3C4)CC2)nc2ccccc12 — higher, -5.71%
